Hep lipid drop: inhibitors of hepatocyte lipid droplet formation, primary screen, imaging, high-throughput imaging, BODIPY stain; actives 0.4% (n = 240,000); AML12 mouse hepatocytes, oleate lipid droplets; inhibition, % at 6.5 µM;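 active = lipid droplet intensity inhibited by at least 50%, with more than 500 cells counted; inconclusive = wells with under 300 cells, treated as cytotoxic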
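Material: mouse AML12 hepatocyte cell line, fixed after treatment; Timing: compound with oleate, overnight; Technique: high-content imaging of BODIPY-stained droplets and DAPI nuclei; Probe or stimulus: oleate, 100 µM final; Dosing: compound at 6.5 µM only.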
proCasp3 act: activators of human procaspase-3 D3A mutant, primary screen, biochemical, absorbance, PC-3 D3A mutant, single concentration. activation, % at 8.5 µM. actives 0.11% (n = 330,000). recombinant procaspase-3 D3A, Ac-DEVD-pNA absorbance 405 nm;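 active = activation above the mean of all tested compounds plus 3 SD, cut at about 21% in these data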;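 also: 0% = DMSO alone and 100% = DMSO wells spiked with extra 5 µM PC-3 D3A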
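Assay system – Procaspase-3 D3A mutant, all three cleavage aspartates alanine · Controls – DMSO-only low control, 5 µM PC-3 D3A high control · Schedule – 1 h compound preincubation, 2 h substrate hydrolysis at 25 °C · Signal – 405 nm absorbance of p-nitroaniline, reads at 0 and 120 min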
JMJD2C inh: inhibitors of GASC-1 histone demethylase, primary screen, biochemical, fluorescence, DELFIA europium; AID 2099, 2009; inhibition, % at 2.35 µM; actives 0.069% (n = 330,000); GST-JMJD2C(1-420) H3K9me3 demethylation; Lysine-specific demethylase 4C (Homo sapiens), Q9H3R0;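 active = more than half of a compound's replicate wells show inhibition beyond 50%, single wells judged on their own value; inconclusive = some, but no more than half, of replicates pass 50% inhibition; inactive = no replicate passes 50% inhibition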;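 also: signal counts dimethyl H3K9 product captured on neutravidin plate; 0% = median of DMSO wells and 100% = 0.3 times that DMSO median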
GRK2 inh: compounds blocking aptamer binding on GRK2 – biochemical, human GRK2, bead flow cytometry, HTS, primary screen; FAM-aptamer displacement from GRK2; inhibition of aptamer binding, % at 10 µM; actives 0.59% (n = 330,000);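 active = inhibition of aptamer binding above 40%, roughly 3 SD of noise, on plates passing a quality check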;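 also: median bead fluorescence of bound FAM aptamer so fluorescent compounds give negative values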
VLA-4 inh: inhibition in human VLA-4 binding assay, primary screen, VLA-4 allosteric modulator project, MLPCN library, flow cytometry, VLA-4 expressing cells. Integrin alpha-4 (Homo sapiens), P13612. ligand binding flow cytometry. inhibition, % (about 7 µM as worked out from the volumes in the protocol). actives 0.2% (n = 330,000). AID 2557, 2010; in the data active = inhibition above about 50%
Target sequence (P13612 whole entry, looked up): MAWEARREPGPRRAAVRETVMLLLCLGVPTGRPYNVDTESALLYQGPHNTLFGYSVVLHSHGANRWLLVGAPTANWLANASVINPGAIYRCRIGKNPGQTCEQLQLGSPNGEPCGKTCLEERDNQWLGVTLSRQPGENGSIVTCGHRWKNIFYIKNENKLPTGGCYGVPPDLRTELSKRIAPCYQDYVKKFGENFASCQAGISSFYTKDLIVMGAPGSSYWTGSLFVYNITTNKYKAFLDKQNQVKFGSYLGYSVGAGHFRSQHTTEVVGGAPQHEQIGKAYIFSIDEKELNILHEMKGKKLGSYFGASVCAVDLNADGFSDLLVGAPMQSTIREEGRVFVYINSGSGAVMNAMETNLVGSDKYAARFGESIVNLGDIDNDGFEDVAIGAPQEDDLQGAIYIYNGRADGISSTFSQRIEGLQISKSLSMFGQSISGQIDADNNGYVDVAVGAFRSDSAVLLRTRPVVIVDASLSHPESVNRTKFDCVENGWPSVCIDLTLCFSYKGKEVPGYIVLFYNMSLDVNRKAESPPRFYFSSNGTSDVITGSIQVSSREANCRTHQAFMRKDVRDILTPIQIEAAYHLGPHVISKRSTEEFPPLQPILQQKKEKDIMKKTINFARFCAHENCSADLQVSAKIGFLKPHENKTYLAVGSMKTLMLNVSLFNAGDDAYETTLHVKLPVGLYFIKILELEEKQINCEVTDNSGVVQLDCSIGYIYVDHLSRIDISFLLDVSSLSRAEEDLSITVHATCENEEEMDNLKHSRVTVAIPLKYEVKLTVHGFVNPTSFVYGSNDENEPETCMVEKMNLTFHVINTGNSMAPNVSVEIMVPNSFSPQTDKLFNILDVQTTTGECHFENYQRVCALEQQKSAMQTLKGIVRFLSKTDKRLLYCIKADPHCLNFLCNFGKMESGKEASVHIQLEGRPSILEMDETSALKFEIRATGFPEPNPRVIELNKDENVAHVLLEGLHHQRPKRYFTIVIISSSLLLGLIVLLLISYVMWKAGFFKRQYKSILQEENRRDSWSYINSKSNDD
proCasp7 act: procaspase-7 activators, primary screen, counter-screen for procaspase-3 activator project, biochemical, absorbance, HTS, human; recombinant procaspase-7, Ac-DEVD-pNA absorbance 405 nm; D23A/D198A/D206A triple mutant, cannot self-cleave; scale: DMSO 0, 5 µM enzyme 100; activation, % at 8.5 µM; actives 0.093% (n = 330,000); AID 463210, 2010;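 active = percent activation above the screen-wide mean plus 3 SD, cut at about 25% in these data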
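Assay system: Uncleavable procaspase-7 mutant enzyme / Input: 2 µM procaspase-7 mutant as dispensed / Dosing: single nominal 8.5 µM compound dose, 0.8% DMSO final / Timing: 1 h enzyme–compound preincubation and 2 h substrate reaction, both 25 °C / Detection: p-Nitroaniline absorbance at 405 nm, read at 0 and 120 min / Replication: singlicate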
Hep lipid conf: hepatocyte lipid droplet accumulation inhibitors, confirmation, imaging, AML12 mouse hepatocytes, single concentration, high-content. shares compounds with Hep lipid drop. BODIPY lipid droplet imaging; droplets induced with 100 µM oleic acid. inhibition, % at 5.2 µM. actives 65% (n = 870);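 active = inhibition of lipid droplet metric at least 50%, with more than 300 cells in each of four replicates; inconclusive = wells under 300 cells, flagged as toxic or low count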;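 also: plate controls were DMSO with oleic acid for no effect and 5 µM Triacsin-C for full effect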
AML12 tox img: AML12 hepatocyte cytotoxicity, counter-screen for hepatic lipid droplet formation project, imaging, DAPI nuclear morphology imaging | shares compounds with Hep lipid drop | AML12 mouse hepatocytes; active compounds read high; cells fed 100 µM oleate overnight | z-score at 5 µM | actives 3% (n = 870) | AID 463200, 2010; in the data active = z-score above about 6.3;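 also: compound exposure lasted overnight at 37 °C before fixation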
AML12 tox conf: AML12 hepatocyte cytotoxicity, confirmation, cytotoxicity control for hepatic lipid droplet formation project, cell-based, single concentration; shares compounds with Hep lipid drop; AML12 mouse hepatocyte viability, ATP luminescence; cells loaded with 100 µM oleic acid; 530 tested, under 10 active; AID 463219, 2010; cytotoxicity, % at 50 µM;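 active = cytotoxicity above 50% in each of four replicates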;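 also: compound exposure lasted overnight at 37 °C before the ATP read; 0% = DMSO-treated cells and 100% = wells with no cells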
* marks the source's active call; other numbers are inactive results; i = inactive; ? = inconclusive; · = no result shown. The list is not random: actives were taken first. Their share in the collection is about 1.3%.

SMILES	Hep lipid drop	proCasp3 act	JMJD2C inh	GRK2 inh	VLA-4 inh	proCasp7 act	Hep lipid conf	AML12 tox img	AML12 tox conf
CCOc1ccc(CCNC(=O)CN2C(=O)c3cccnc3Oc3ccc(C)cc32)cc1OCC	92*	1	7	0	-1	5	110*	-0.37	10
COc1ccccc1CC(=O)N1CCN(S(=O)(=O)c2ccccc2)CC1	-12	-6	-37	0	-6	-2	·	·	·
CCC(C)c1ccc(OCc2ccc(C(=O)O)o2)cc1 (stereo unspecified)	-5	6	-10	0	9	-8	·	·	·
COc1ccc(C(C(=O)NC2CCCC2)N(CCC(C)C)C(=O)CCC(=O)Nc2cc(C)on2)cc1 (stereo unspecified)	62*	7	7	3	7	-2	81*	-0.13	5
CCOc1ccc(CCNC(=O)CCOc2cc(C)ccc2C)cc1OCC	98*	-7	0	0	4	-5	111*	-0.47	15
CCCCNC(=O)c1ccc2c(c1)N(C)C(=O)c1ccccc1S2	78*	0	-22	0	3	2	71*	0.54	13
COc1ccc(Br)c(C(=O)NNC(=O)c2ccc(NS(=O)(=O)c3cccs3)cc2)c1	·	-7	-5	1	5	0	·	·	·
CN(C)S(=O)(=O)c1cccc(NC(=O)CC23CC4CC(CC(C4)C2)C3)c1	84*	-10	·	0	-7	8	24	-0.17	·
C/C(=N\NC(=O)C1(C)CC1(Br)Br)c1cccc(NC(=O)c2ccc(C)o2)c1 (stereo unspecified)	-1	-3	3	1	-5	-3	·	·	·
COc1ccc(C)cc1NC(=O)CCC(=O)Nc1ccc2nc(N3CCN(C)CC3)cc(C)c2c1	105*	1	-11	0	-1	2	104*	0.15	-5
CCOC(=O)C1CCN(C(=S)NC(=O)c2cccs2)CC1	-7	1	-4	2	-10	-15	·	·	·
Cn1nc(C(F)(F)F)c(-c2cccc(C(F)(F)F)c2)c1NC(=O)Nc1ccc(F)cc1	69*	-10	-5	2	16	2	90*	-0.64	0
Cc1nn(C(C)C(=O)NCc2cccs2)c(=O)c2nn(-c3ccccc3)c(C)c12 (stereo unspecified)	-18	-2	2	1	-11	6	·	·	·
CS(=O)(=O)N(CC(=O)Nc1cc(Cl)ccc1Cl)c1ccccc1Cl	6	0	0	0	-2	8	·	·	·
CC(C)CCNC(=O)c1ccc2c(c1)N(C)C(=O)c1ccccc1S2	87*	-2	-20	0	-11	-3	87*	0.81	·
Clc1ccc(Nc2nc(NCCN3CCOCC3)nc(N3CCOCC3)n2)cc1	66*	-2	2	2	-8	-3	75*	19*	·
Cc1ccc(NS(=O)(=O)c2ccc(-n3cccn3)cc2)nc1	-2	3	1	0	7	-10	·	·	·
COc1ccc(N2CCN(C(=O)c3cc(C)on3)CC2)cc1	56*	4	-9	1	-1	1	-10	-0.44	·
O=C(c1ccco1)N1CCN(c2ccnc3cc(Cl)ccc23)CC1	1	-3	5	0	11	3	·	·	·
COc1cccc(NC(=O)CCC(=O)Nc2cc(OC)c(NC(=O)c3cccs3)cc2OC)c1	79*	·	-14	·	·	·	110*	0.008	9
COc1ccc(C2c3[nH]c4ccccc4c3CCN2C(=O)c2ccc(=O)n(C)n2)c(F)c1 (stereo unspecified)	4	0	-1	1	7	-13	·	·	·
COc1ccccc1CNS(=O)(=O)c1ccc2c(c1)CC(C)N2C(=O)C1CC1 (stereo unspecified)	79*	1	1	0	-2	4	106*	-1.1	18
CCC(C)C(=O)N1c2ccccc2C(=C2SC(C(=O)OC)=C(C(=O)OC)S2)C(=S)C1(C)C (stereo unspecified)	67*	-14	11	1	3	-1	112*	0.24	6
Cc1ccccc1OCC(=O)NCCCNC(=O)c1ccccn1	93*	-1	12	0	-3	-10	10	-0.46	·
CCN(CC(=O)NC1CCS(=O)(=O)C1)S(=O)(=O)c1cc(Br)ccc1Br (stereo unspecified)	·	8	0	2	-1	5	·	·	·
SMILES	Hep lipid drop	proCasp3 act	JMJD2C inh	GRK2 inh	VLA-4 inh	proCasp7 act	Hep lipid conf	AML12 tox img	AML12 tox conf
O=S(Cc1ccc(Cl)cc1)CC(O)COc1ccc(Cl)cc1 (stereo unspecified)	·	3	2	2	-4	3	·	·	·
CCOc1cccc(CN2CCCC(C(=O)c3cc(Cl)ccc3OC)C2)c1O (stereo unspecified)	0	-11	-4	0	4	-11	·	·	·
CCc1ccc(NC(=O)Cn2cnc3sc(C)c(S(=O)(=O)N4CCOCC4)c3c2=O)cc1	8	6	12	1	19	5	·	·	·
Oc1ccc2ccccc2c1N=Nc1ccccc1F	93*	-6	-7	4	-8	8	95*	0.84	·
O=C(CS(=O)(=O)c1ccccc1)Nc1nc2ccccc2s1	·	-3	-1	1	15	6	·	·	·
Cc1c(Cl)cccc1N(CC(=O)NC(C)c1ccccc1)S(C)(=O)=O (stereo unspecified)	58*	-3	114	6	-18	11	47	-0.75	·

High-throughput results (PubChem BioAssay)
